Compounds with a hit are over-represented: about 11% of the library has one in this group of screens.
RORa activator – RORA (human) activation; P35398; CHO-K1 Gal4-RORA LBD luciferase reporter, luminescence; percent increase over mock-subtracted basal signal; activation, % at 10 µM; 65,000 compounds, 1.5% hits;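 active = activation above the mean of all tested compounds plus 3 SD, cut at about 49% in these data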;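 note: 0% = DMSO-treated RORA cells and 100% = added signal equal to DMSO minus mock-transfected cells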
Target sequence (P35398 whole entry, looked up, the tested form may be a part): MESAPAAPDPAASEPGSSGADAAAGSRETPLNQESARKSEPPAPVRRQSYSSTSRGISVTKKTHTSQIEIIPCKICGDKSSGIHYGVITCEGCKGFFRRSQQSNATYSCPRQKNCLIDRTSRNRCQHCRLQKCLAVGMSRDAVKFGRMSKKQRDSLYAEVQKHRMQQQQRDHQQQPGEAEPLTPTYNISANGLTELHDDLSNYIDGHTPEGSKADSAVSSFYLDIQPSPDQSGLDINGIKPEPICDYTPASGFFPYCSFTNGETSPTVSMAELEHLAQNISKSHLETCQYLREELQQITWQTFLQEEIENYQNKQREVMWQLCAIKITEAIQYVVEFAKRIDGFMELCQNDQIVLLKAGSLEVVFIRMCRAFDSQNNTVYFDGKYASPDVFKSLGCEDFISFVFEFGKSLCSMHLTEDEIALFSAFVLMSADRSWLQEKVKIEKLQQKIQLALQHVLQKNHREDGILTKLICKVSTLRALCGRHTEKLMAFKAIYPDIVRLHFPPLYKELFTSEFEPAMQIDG
M1 antagonist – blocks the rat M1 muscarinic receptor response to acetylcholine | P08482 | CHO-M1 cells, Fluo-4 calcium, ACh EC80 antagonist mode; hits give low values | B-score at 10 µM | 64,000 compounds, 3.4% hits | AID 628;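 active = calcium fluorescence response, raw or row-and-column corrected B-score, differing from the plate sample mean either way at a set confidence level, mostly lower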
SF-1 act – SF-1 (human) activation | Q13285 | CHO-K1 Gal4-SF-1 LBD luciferase reporter; % increase over DMSO SF-1-specific signal | activation, % at 10 µM | 65,000 compounds, 1.9% hits;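 active = activation above the mean activation of all tested compounds plus 3 SD, cut at about 50% in these data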
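System: CHO-K1 cells with Gal4–hSF-1 LBD chimera plus Gal4-driven luciferase; quantity: 4,000 CHO-K1 cells per well; compound: one dose, 10 µM compound, 1% DMSO; times: 20 h compound treatment, 37 °C; measured by: SteadyLite luciferase luminescence; read-out: percent activation versus DMSO; benchmarks: DMSO and mock-transfected background; replicates: one test per compound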
mHtt clearance – mutant huntingtin protein clearance; HeLa Exon1htt(103Q)mCFP, aggregate imaging; zero = plate's median compound well; inhibition, % at 1.5 µM; 47,000 compounds, 0.42% hits; AID 853;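 active = inhibition of aggregate fluorescence above about 70%, also judged a hit by eye on the cell image, limit read from the data, passing the limit was not always enough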;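 note: cells exposed to compound for three days before fixation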
D1 allo mod – allosterically modulates the human D1 dopamine receptor; P21728; HEK293 D1, CRE-luciferase, dopamine EC30 potentiation; actives deviate in either direction; B-score at 10 µM; 58,000 compounds, 5.9% hits;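 active = luminescence count or its row- and column-corrected plate score outside the 99.7% band of the plate's sample wells, on either side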
M1 ag – activates the M1 muscarinic receptor. CHO-M1 cells, Fluo-4 calcium fluorescence, agonist mode; hits give high values. B-score at 10 µM. 64,000 compounds, 3% hits;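 active = fluorescence rise, raw or as B-score row- and column-corrected plate score, outside the 99.7% band of its plate's samples, either direction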
D1 PAM confirm – confirmation of human D1 dopamine receptor allosteric modulators. shares compounds with D1 allo mod. HEK293 D1 CRE-luciferase, dopamine EC30 potentiation; hits give high values. luminescence at 10 µM. 2,200 compounds, 88% hits;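 active = luminescence in either of two replicates above the same-plate mean plus 3 SD of the low-dose dopamine control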
D1 ag no DA – secondary test of D1 modulators: activity without dopamine | shares compounds with D1 allo mod | luminescence at 10 µM | HEK293 D1 CRE-luciferase, luminescence, no dopamine; hits give high values | AID 646 | 1,900 compounds, 0.8% hits; in the data active = luminescence above about 3900
Isoprot counter – alters isoproterenol CRE-luciferase response in HEK293 cells; shares compounds with D1 allo mod; HEK293 D1 CRE-luciferase, isoproterenol EC30 counter-screen; calls only at 10 µM; 2,200 compounds, 63% hits; AID 647;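 active = luminescence in either replicate above plate mean of wells with a partly effective reference agonist dose plus 3 SD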;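 note: isoproterenol raises cAMP through native beta-adrenoceptor Gs so signal bypasses D1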
* = called active by the depositor; i = inactive; ? = inconclusive; · = no result shown; + = active, no number.

SMILES	RORa activator	M1 antagonist	SF-1 act	mHtt clearance	D1 allo mod	M1 ag	D1 PAM confirm	D1 ag no DA	Isoprot counter
O=S(=O)(NC1CCCCCC1)c1cccc2cccnc12	-17	0.011	-1	-6	5.5*	-0.26	9760*	1524	+
COc1ccc(C2(C(=O)NCCCN3CCOCC3)CCOCC2)cc1	2	-1.6	-14	·	0.94	-0.29	·	·	·
CCC(c1nnnn1Cc1ccc(F)cc1)N(CCCO)Cc1cc2cc3c(cc2[nH]c1=O)OCO3 (stereo unspecified)	-11	-0.47	3	·	5.5*	0.14	4672	1368	i
Cc1ccc(-c2cc(C(F)F)nc(NCc3cccnc3)n2)cc1	6	0.64	8	·	13*	-0.46	16464*	·	+
CCC(=O)Nc1nonc1-c1nc2ccccc2n1Cc1ccccc1	4	0.62	16	29	3.3*	-0.088	13704*	1604	+
CCCc1nc2sc3ccccc3c(=O)c2c(=O)n1Cc1ccco1	-2	0.85	4	-48	4.6*	-1.5	9128*	1636	i
COC(=O)c1cc(CSc2nnc(NC3CCCCC3)s2)oc1C	6	-1.2	-19	·	10*	0.9	10504*	1400	+
Cc1ccnc(NC(=O)Nc2ccc(F)cc2)c1	21	0.065	36	·	-2.9	0.21	·	·	·
Cc1cc2cc(CN(CCN3CCOCC3)C(=O)Nc3ccccc3F)c(=O)[nH]c2cc1C	-21	0.59	1	·	2.7*	1.2	5960*	1568	i
O=C(CSc1nc(-c2ccc(F)cc2)cs1)N1CCc2ccccc21	·	·	·	-50	·	·	·	·	·
COc1ccc(-c2noc(CCC(N)=O)n2)cc1OC	12	2.3	-4	-13	3.6*	0.0055	13684*	1704	i
COCc1cc(C)nc(NC2CCCCC2)c1C#N	-23	-1	-4	-1	3.5*	2.3	5216	1592	i
CCOC(=O)c1c(CN(CC)CC)oc2ccc(OC)cc12	·	·	·	-25	·	·	·	·	·
CC(C)n1c(SCC(N)=O)nc2c1c(=O)[nH]c(=O)n2C	-12	-0.33	-10	·	-0.081	0.5	·	·	·
CCOC(=O)c1cccc(NC(=O)CCc2nc(-c3ccc(C)cc3)no2)c1	-1	-0.33	-1	·	-0.085	0.47	·	·	·
O=c1o[nH]c(-c2ccccc2)c1C1=NCCCCC1	0	-0.083	4	?	9*	-0.31	6360	1616	i
CCOc1ccc(C(C)=O)cc1COc1ccc(-n2cnnn2)cc1	2	-0.9	-11	·	5.9*	-0.24	15484*	1632	+
CCOC(=O)N1CCC(NC(=O)c2cccc3c2C(=O)N(Cc2cccnc2)C3)CC1	-1	1.5	6	·	3.7*	0.95	8400*	1600	i
Cc1snc(S(=O)(=O)Cc2ccccc2Cl)c1C#N	·	·	·	-50	·	·	·	·	·
CC(C)(C)Nc1nc(NC(C)(C)C)nc(-n2ccnc2)n1	10	-0.28	-14	·	5.7*	1.1	17956*	2972	+
O=C(NCc1ccco1)c1cnn2c(C(F)F)cc(-c3ccccc3)nc12	-3	-1	-11	-56	5.2*	-1.1	7604*	1664	+
CC1(C)Oc2nc3ccccc3n2/C1=C\C#N	·	·	·	34	·	·	·	·	·
CN(C(=O)CSc1nc(N)nn1-c1ccccc1)c1ccccc1	-12	0.054	-15	·	11*	-0.68	6016	1696	i
O=C(COc1ccc2ccccc2c1)Nc1ccc(S(=O)(=O)N2CCCCCC2)cc1	·	·	·	-18	·	·	·	·	·
CC(C)N=C(NC#N)SCc1ccc(F)cc1	9	0.002	0	-30	-0.6	-0.23	·	·	·
SMILES	RORa activator	M1 antagonist	SF-1 act	mHtt clearance	D1 allo mod	M1 ag	D1 PAM confirm	D1 ag no DA	Isoprot counter
O=C1C2ON(c3ccccc3)C(c3ccncc3)C2C(=O)N1c1ccccc1 (stereo unspecified)	-1	0.72	8	-18	·	-0.81	·	·	·
CSC(=NC1CCCCC1)NS(=O)(=O)c1ccccc1	-4	0.83	-9	·	1.1	-0.69	·	·	·
NC(=O)CSc1nnc(C2CC2)n1-c1ccccc1	·	·	·	-22	·	·	·	·	·
COc1ccc(N(C(=O)c2ccco2)S(=O)(=O)c2cccs2)cc1	-3	-0.28	-3	-54	7.5*	-0.032	14396*	1668	+
Nc1nc(CSCc2ccccc2)nc(N2CCOCC2)n1	19	0.9	34	4	4.3*	-0.34	12172*	1852	+
COc1ccc(Cc2nnc(-c3cccc(C)c3)o2)cc1OC	-1	0.16	31	·	4.3*	-1.9	13948*	1620	+
COc1ccc(S(=O)(=O)N2CCN(C3CCCCCCC3)CC2)cc1	3	-0.025	-3	·	0.32	0.59	·	·	·
O=C(Nc1cccnc1)c1cccc(S(=O)(=O)N2CCOCC2)c1	2	0.15	3	·	-0.027	0.022	·	·	·
O=C(NCCc1ccccc1)c1cnn2c(C(F)F)cc(C3CC3)nc12	-2	-0.42	12	·	5.1*	0.0037	12520*	1540	+
CCn1c(CSc2nc3ccccc3s2)nc2ccccc21	·	·	·	-26	0.0061	·	·	·	·
COc1ccc(Cl)c(NCCC(=O)O)c1	0	0.4	4	-55	0.56	0.98	·	·	·
CCOc1ccc(CN(C(=O)c2cc3ccccc3oc2=O)C2CC2)cc1	·	·	·	17	·	·	·	·	·
CCOC(=O)c1c(NC(=O)C2c3ccccc3Oc3ccccc32)sc(C(=O)N(CC)CC)c1C	·	·	·	-69	·	·	·	·	·
Cc1cccc(N2C(=O)CC(N(C(=O)c3ccco3)c3cccc(C)c3)C2=O)c1 (stereo unspecified)	-15	0.25	-16	2	-0.35	0.64	·	·	·
Cc1ccccc1-c1nnc(SCc2ccccc2)o1	42	-0.15	27	?	-0.4	-0.38	·	·	·
N#C/C(=C1/CCCCCN1)c1nc2ccccc2s1	-10	0.33	4	-60	6.2*	-0.0075	8248*	1304	+
O=C(CN1CCC(n2nnc3cc(F)ccc32)CC1)NCCc1ccccc1	·	·	·	-23	·	·	·	·	·
CCn1c2ccccc2c2nc3ccccc3nc21	26	0.013	31	-21	5.6*	-0.038	15700*	·	i
